From ChEMBL document CHEMBL4118021, “Studies of TAK1-centered polypharmacology with novel covalent TAK1 inhibitors” (Bioorg Med Chem, 2017)

Key:
Format in all cases: cell-based
[1] = molecular target: Serine/threonine-protein kinase 10 (Homo sapiens) (UniProt O94804); assay: Inhibition of LOK in human SKCO1 cells at 1 uM after 4 hrs using biotin labeled DLKAGNVLMTLEGDIR probe by mass-spectrometric analysis relative to control
[2] = molecular target: T1, Serine/threonine-protein kinase TAO3 (Homo sapiens) (UniProt Q9H2K8); assay: Inhibition of TAO3 in human SKCO1 cells at 1 uM after 4 hrs using biotin labeled DIKAGNILLTEPGQVK probe by mass-spectrometric analysis relative to control
T1 sequence (whole entry): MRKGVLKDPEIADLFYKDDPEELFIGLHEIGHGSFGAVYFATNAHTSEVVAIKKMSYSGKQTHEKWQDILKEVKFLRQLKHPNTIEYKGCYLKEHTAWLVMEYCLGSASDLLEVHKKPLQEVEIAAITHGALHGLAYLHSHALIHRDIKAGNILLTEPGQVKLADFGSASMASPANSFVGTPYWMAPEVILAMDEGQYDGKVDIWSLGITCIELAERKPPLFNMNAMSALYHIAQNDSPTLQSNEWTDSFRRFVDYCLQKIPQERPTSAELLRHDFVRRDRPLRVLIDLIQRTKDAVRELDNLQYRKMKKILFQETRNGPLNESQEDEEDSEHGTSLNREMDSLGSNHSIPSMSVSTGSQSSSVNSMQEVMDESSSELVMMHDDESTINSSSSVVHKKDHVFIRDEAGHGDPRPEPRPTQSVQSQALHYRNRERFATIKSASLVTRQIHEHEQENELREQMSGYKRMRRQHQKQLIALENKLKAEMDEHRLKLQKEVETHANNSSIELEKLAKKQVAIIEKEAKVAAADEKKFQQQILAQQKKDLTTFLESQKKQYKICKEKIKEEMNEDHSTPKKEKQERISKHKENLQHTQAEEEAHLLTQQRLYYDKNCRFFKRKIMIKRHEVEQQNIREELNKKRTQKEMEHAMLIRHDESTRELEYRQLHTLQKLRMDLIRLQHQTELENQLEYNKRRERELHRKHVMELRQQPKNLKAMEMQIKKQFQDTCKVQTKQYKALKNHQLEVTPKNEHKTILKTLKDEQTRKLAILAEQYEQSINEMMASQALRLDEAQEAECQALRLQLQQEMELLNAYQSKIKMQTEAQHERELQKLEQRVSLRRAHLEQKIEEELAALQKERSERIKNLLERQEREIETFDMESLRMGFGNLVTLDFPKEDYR
In short: (§1)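 Live SK-CO-1 cells exposed to compound at 1 μM or DMSO for 4 h (KiNativ). Lysates then labeled with lysine-reactive ATP/ADP-biotin probe, and probe-labeled kinase peptides quantified by mass spectrometry. Percent inhibition of probe-dependent recovery calculated relative to DMSO-treated cells.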

[3] = molecular target: T2, Mixed lineage kinase domain-like protein (Homo sapiens) (UniProt Q8NB16); assay: Inhibition of MLKL in human SKCO1 cells at 1 uM after 4 hrs using biotin labeled APVAIKVFK probe by mass-spectrometric analysis relative to control
T2 sequence (whole entry): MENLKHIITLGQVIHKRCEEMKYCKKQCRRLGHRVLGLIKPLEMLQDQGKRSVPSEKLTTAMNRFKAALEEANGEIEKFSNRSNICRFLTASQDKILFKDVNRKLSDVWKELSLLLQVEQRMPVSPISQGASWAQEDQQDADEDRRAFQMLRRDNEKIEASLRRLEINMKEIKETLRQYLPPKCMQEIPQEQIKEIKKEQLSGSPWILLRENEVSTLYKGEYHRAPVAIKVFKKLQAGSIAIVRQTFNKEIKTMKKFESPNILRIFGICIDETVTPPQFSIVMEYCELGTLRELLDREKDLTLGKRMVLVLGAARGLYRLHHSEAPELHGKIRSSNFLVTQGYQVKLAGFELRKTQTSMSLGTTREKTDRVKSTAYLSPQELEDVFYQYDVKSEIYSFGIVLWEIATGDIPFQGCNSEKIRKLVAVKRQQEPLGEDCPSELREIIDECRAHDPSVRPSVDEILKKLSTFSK

[4] = molecular target: Tyrosine-protein kinase Yes (Homo sapiens) (UniProt P07947); assay: Inhibition of YES in human SKCO1 cells at 1 uM after 4 hrs using biotin labeled QGAKFPIKWTAPEAALYGR probe by mass-spectrometric analysis relative to control
[5] = molecular target: Ribosomal protein S6 kinase (Homo sapiens) (UniProt P51812+Q9UBS0+O75676+Q15349+O75582+P23443+Q9UK32+Q15418); assay: Inhibition of p70S6K in human SKCO1 cells at 1 uM after 4 hrs using biotin labeled DLKPENIMLNHQGHVK probe by mass-spectrometric analysis relative to control; in short: as §1
[6] = molecular target: T3, Serine/threonine-protein kinase Nek9 (Homo sapiens) (UniProt Q8TD19); assay: Inhibition of NEK9 in human SKCO1 cells at 1 uM after 4 hrs using biotin labeled DIKTLNIFLTK probe by mass-spectrometric analysis relative to control; in short: as §1
T3 sequence (whole entry): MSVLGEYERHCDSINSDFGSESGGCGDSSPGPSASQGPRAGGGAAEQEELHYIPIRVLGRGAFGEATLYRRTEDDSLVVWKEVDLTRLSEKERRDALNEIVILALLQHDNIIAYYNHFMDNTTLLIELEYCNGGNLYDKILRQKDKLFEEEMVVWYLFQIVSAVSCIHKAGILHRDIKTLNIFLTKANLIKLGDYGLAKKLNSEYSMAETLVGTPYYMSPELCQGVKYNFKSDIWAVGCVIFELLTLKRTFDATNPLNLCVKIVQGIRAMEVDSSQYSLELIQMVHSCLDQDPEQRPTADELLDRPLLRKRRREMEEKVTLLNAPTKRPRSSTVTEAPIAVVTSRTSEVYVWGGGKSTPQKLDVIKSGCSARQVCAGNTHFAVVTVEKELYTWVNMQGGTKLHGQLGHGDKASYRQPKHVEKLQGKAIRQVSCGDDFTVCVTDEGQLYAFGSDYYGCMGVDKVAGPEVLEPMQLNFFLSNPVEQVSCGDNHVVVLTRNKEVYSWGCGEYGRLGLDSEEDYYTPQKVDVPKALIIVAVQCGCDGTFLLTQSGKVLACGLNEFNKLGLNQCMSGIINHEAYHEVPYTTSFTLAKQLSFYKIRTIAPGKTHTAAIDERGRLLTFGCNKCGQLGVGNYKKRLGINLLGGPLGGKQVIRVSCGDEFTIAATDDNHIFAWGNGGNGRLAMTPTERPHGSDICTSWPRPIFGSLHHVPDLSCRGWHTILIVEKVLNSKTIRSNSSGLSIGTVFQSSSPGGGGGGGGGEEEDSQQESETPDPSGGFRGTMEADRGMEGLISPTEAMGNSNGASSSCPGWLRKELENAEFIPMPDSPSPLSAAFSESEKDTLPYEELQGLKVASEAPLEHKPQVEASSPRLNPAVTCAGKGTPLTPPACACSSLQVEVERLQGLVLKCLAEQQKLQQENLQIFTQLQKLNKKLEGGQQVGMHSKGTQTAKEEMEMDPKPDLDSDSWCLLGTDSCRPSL

Sequence of Tyrosine-protein kinase Yes (Homo sapiens) (P07947 2-543 limits assumed): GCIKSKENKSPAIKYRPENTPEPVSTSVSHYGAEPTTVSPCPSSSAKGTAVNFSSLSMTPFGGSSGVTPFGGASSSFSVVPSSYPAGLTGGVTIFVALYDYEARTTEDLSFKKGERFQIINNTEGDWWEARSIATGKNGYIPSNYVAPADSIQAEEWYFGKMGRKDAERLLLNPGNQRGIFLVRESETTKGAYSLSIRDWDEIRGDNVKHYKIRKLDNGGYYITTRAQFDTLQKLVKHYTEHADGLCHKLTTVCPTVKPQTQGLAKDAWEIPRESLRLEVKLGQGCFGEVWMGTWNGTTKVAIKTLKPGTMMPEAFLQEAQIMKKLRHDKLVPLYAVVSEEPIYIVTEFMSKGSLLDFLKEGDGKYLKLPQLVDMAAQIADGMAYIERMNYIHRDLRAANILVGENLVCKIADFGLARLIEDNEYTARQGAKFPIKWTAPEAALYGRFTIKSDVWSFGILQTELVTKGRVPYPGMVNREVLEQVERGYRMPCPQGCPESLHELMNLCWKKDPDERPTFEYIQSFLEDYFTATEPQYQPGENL
Sequence of Serine/threonine-protein kinase 10 (Homo sapiens) (O94804 whole entry, looked up): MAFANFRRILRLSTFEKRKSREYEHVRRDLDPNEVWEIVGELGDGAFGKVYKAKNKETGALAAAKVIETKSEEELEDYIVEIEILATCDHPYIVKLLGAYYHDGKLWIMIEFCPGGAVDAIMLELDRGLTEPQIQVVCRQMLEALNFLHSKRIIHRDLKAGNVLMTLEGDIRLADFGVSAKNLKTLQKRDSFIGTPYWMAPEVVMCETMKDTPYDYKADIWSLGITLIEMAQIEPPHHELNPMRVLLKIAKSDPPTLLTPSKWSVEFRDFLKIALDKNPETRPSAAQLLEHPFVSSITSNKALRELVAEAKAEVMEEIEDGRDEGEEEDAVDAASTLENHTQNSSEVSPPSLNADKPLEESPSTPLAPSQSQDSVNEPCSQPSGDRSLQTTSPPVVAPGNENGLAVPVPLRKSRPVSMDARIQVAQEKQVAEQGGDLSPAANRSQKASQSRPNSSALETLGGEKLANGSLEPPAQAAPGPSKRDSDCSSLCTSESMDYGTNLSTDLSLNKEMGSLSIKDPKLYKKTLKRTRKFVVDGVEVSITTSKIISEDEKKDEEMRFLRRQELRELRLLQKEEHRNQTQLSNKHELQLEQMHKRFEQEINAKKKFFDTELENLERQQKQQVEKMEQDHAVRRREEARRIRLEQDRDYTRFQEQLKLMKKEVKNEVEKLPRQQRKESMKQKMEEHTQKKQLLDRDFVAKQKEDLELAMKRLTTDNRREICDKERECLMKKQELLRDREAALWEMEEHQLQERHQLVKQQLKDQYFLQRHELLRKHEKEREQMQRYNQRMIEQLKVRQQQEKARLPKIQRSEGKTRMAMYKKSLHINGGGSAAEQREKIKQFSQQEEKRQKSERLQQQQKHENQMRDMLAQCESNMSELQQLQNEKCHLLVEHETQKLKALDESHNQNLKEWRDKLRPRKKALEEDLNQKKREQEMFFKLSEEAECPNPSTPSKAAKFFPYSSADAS

Compound	inhibition [1] [%]	inhibition [2] [%]	inhibition [3] [%]	inhibition [4] [%]	inhibition [5] [%]	inhibition [6] [%]
C=CC(=O)Nc1ccccc1Oc1nc(Nc2cnn(CCOC)c2)ncc1Cl	11.6	9.6	53.7	-0.9	14.3	9
C=CC(=O)Nc1ccccc1Nc1nc(Nc2ccc(N3CCN(C)CC3)cc2)ncc1Cl	40.4	13.1	52.3	50.5	16.3	3.2
COc1cc(O)c2c(c1)/C=C/C[C@H](O)[C@H](O)C(=O)/C=C\C[C@H](C)OC2=O	21.4	39.4	56.6	8.5	45.5	24.7
